This is an account of results in ChEMBL document CHEMBL1137100, “Design, synthesis, and antiviral activity of certain 3-substituted 2,5,6-trichloroindole nucleosides” (J Med Chem, 2004).

One assay deals with Human alphaherpesvirus 1. Description: Inhibitory concentration required against herpes simplex virus type-1 (HSV-1) expressed in BSC-1 cells was determined by ELISA assay. To be noted: Human alphaherpesvirus 1, BSC-1. The class given is functional, organism-based. An outline of the steps: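 HSV-1 KOS strain. BSC-1 cells, 10 000 per well in MEM(E) with 10% calf serum, incubated overnight at 37 °C, then drug plus virus at 100 pfu/well, quadruplicate wells, 3 days at 37 °C. Detection with HRP-conjugated rabbit anti-HSV-1 antibody and TMB substrate, stopped with H₂SO₄ after 15 min, absorbance at 450 and 570 nm. IC50 by regression vs log10 concentration; acyclovir as positive control.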

The next assay relates to Human betaherpesvirus 5. Kind of assay: Inhibitory concentration required against human cytomegalovirus (HCMV) expressed in HFF cells was determined by plaque reduction assay. To be noted: Human betaherpesvirus 5, HFF. The class given is functional, organism-based. Put shortly: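 HCMV Towne strain, isolate P₀. HFF monolayers infected with about 100 pfu per cm²; after adsorption, compound (diluted from 10 mg/mL DMSO stock) added at four to eight concentrations in duplicate wells. Incubated 7–10 days at 37 °C, fixed and stained with crystal violet, plaques counted microscopically. IC50 from regression of % plaque reduction vs log10 concentration; ganciclovir as positive control.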
(In general: Plaque reduction counts the foci of infection that form in a cell layer.)

In the next assay the test system is HFF. Description: Cytotoxicity produced in stationary HFF cells was determined by microscopic inspection of uninfected cells. The class given is functional, cell-based. The following applies: Homo sapiens. Put shortly:
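Uninfected stationary HFF cells inspected microscopically for cytotoxicity, scored at the time of HCMV plaque enumeration (7–10 days at 37 °C), duplicate wells. Compounds from 10 mg/mL DMSO stocks diluted in growth medium. IC50 from linear regression of % inhibition vs log10 concentration.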

A short description of assay [1]: Cytotoxicity against KB cells was determined by crystal violet staining and spectrophotometric quantitation of dye eluted from stained cells. The class given is functional, cell-based. An outline of the steps: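 KB cells seeded at 3000–5000 per well, incubated overnight at 37 °C, then exposed to compound at six to eight concentrations for 48 h at 37 °C in CO₂ (two population doublings). Fixed with 95% ethanol, stained with 0.1% crystal violet, dye eluted with acidified ethanol, read at 570 nm. IC50 by linear regression of % inhibition vs log10 concentration.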

In general, pIC50 refers to the negative decadic logarithm of the IC50, by convention in mol/L. Low readings indicate a high IC50, high ones a low IC50.

pIC50: −log10 of the molar value. A value given as a limit tells only on which side of the number the result lay.

In the case of `CC(=O)OC[C@H]1OC(n2c(Cl)c(C=O)c3cc(Cl)c(Cl)cc32)[C@H](O)[C@@H]1O` (some centres not stated), the pIC50 in the assay with Human alphaherpesvirus 1 was 4.70; in the assay with Human betaherpesvirus 5 it was more than 7.00; in the assay on HFF, 4.49; in assay [1] it was 4.46.
The corresponding values for `CC(=O)OC[C@H]1OC(n2c(Br)c(C=O)c3cc(Cl)c(Cl)cc32)[C@H](O)[C@@H]1O` (some centres not stated) are 4.82, 6.49, 4.49 and 4.40.
Regarding `OC[C@H]1O[C@@H](n2c(Br)nc3cc(Cl)c(Cl)cc32)C(O)[C@@H]1O` (single isomer, unassigned), the pIC50 was 3.89 in the assay on Human alphaherpesvirus 1, 6.15 in the assay on Human betaherpesvirus 5 and less than 4.00 in assay [1].
Consider `OC[C@H]1O[C@@H](n2c(Cl)nc3cc(Cl)c(Cl)cc32)C(O)[C@@H]1O` (single isomer, unassigned), for which the negative-log IC50 (pIC50) in the assay on Human betaherpesvirus 5 was 5.54; in assay [1], 3.68.
`OC[C@H]1OC(n2c(Cl)c(Cl)c3cc(Cl)c(Cl)cc32)C(O)[C@@H]1O` (single isomer, unassigned): the pIC50 in the assay on Human alphaherpesvirus 1 is 4.35; with Human betaherpesvirus 5, 4.42; in the assay on HFF, 4.49; in assay [1], 4.10.
The corresponding values for `O=Cc1c(Br)n(C2O[C@H](CO)[C@@H](O)C2O)c2cc(Cl)c(Cl)cc12` (single isomer, unassigned) are 4.70, 6.49, 4.49 and 4.30.
Turning to `N#Cc1c(Cl)n(C2O[C@H](CO)[C@@H](O)C2O)c2cc(Cl)c(Cl)cc12` (single isomer, unassigned), the pIC50 in the assay on Human alphaherpesvirus 1 is 4.82; in the assay on Human betaherpesvirus 5 it was 6.26; with HFF it was 4.49; in assay [1] it was 4.19.
For `CCC(=O)c1c(Cl)n(C2O[C@H](CO)[C@@H](O)C2O)c2cc(Cl)c(Cl)cc12` (single isomer, unassigned), the pIC50 with Human alphaherpesvirus 1 was 4.70; in the assay on Human betaherpesvirus 5 it was 5.60; in the assay on HFF it was less than 4.00; in assay [1], 4.00.
For `O=C(c1c(Cl)n(C2O[C@H](CO)[C@@H](O)C2O)c2cc(Cl)c(Cl)cc12)C(F)(F)F` (single isomer, unassigned), in that order: 4.82, 5.21, 4.49 and 4.70.
The corresponding values for `CC(=O)OC[C@H]1OC(n2c(Cl)c(C#N)c3cc(Cl)c(Cl)cc32)C(O)[C@@H]1O` (single isomer, unassigned) are 4.30, 5.60, 4.49 and 4.15.
The corresponding values for `OC[C@H]1OC(n2c(Cl)c(-c3ccsc3)c3cc(Cl)c(Cl)cc32)C(O)[C@@H]1O` (single isomer, unassigned) are 4.35, 4.51, less than 4.00 and 4.22.
As for `O=CCc1c(Cl)n(C2O[C@H](CO)[C@@H](O)C2O)c2cc(Cl)c(Cl)cc12` (single isomer, unassigned), the negative-log IC50 (pIC50) was less than 4.00 in the assay with Human alphaherpesvirus 1, 5.40 in the assay with Human betaherpesvirus 5, less than 4.00 in the assay with HFF and 4.15 in assay [1].
Take `O=Cc1c(Cl)n(C2O[C@H](CO)[C@@H](O)C2O)c2cc(Cl)c(Cl)cc12` (single isomer, unassigned): the pIC50 in the assay with Human alphaherpesvirus 1 was 4.40; in the assay on Human betaherpesvirus 5, 6.64; in the assay on HFF, 4.35; in assay [1] it was 4.35.
As for `CC(=O)c1c(Cl)n(C2O[C@H](CO)[C@@H](O)C2O)c2cc(Cl)c(Cl)cc12` (single isomer, unassigned), the negative logarithm of the IC50 (pIC50) in the assay with Human alphaherpesvirus 1 is 4.70; in the assay on Human betaherpesvirus 5, 6.51; in the assay on HFF, less than 4.00; in assay [1], 4.30.
The corresponding values for `OC[C@H]1OC(n2c(Cl)c(-c3ccco3)c3cc(Cl)c(Cl)cc32)C(O)[C@@H]1O` (single isomer, unassigned) are 4.30, 4.38, 4.49 and 4.10.
As to `OC[C@H]1OC(n2c(Cl)c(I)c3cc(Cl)c(Cl)cc32)C(O)[C@@H]1O` (single isomer, unassigned), the pIC50 in the assay with Human alphaherpesvirus 1 was 4.70; in the assay on Human betaherpesvirus 5 it was 4.92; with HFF it was 4.49; in assay [1], 4.19.
The corresponding values for `CCC(=O)c1c(Cl)n(C2O[C@H](COC(C)=O)[C@@H](O)C2O)c2cc(Cl)c(Cl)cc12` (single isomer, unassigned) are 4.82, 5.49, less than 4.00 and 4.00.
On to `CC(=O)OC[C@H]1OC(n2c(Cl)c(C(C)=O)c3cc(Cl)c(Cl)cc32)C(O)[C@@H]1O` (single isomer, unassigned), for which the pIC50 was 4.70 in the assay with Human alphaherpesvirus 1, 6.52 with Human betaherpesvirus 5, 4.49 with HFF and 4.40 in assay [1].
In the case of `CCCC(=O)OC[C@H]1OC(n2c(Cl)c(C=O)c3cc(Cl)c(Cl)cc32)C(O)[C@@H]1O` (single isomer, unassigned), the pIC50 was 5.05 in the assay with Human alphaherpesvirus 1, 6.60 in the assay on Human betaherpesvirus 5, 4.49 with HFF and 4.40 in assay [1].
On to `Cc1c(Cl)n(C2O[C@H](CO)[C@@H](O)C2O)c2cc(Cl)c(Cl)cc12` (single isomer, unassigned), for which the pIC50 in the assay on Human alphaherpesvirus 1 was 4.15; in the assay on Human betaherpesvirus 5 it was 4.49; in the assay with HFF it was 4.49; in assay [1], less than 4.00.
With `COC(=O)OC[C@H]1OC(n2c(Cl)c(C=O)c3cc(Cl)c(Cl)cc32)C(O)[C@@H]1O` (single isomer, unassigned), the pIC50 in the assay with Human alphaherpesvirus 1 is 4.82; with Human betaherpesvirus 5, 6.70; in the assay with HFF, 4.49; in assay [1] it was 4.30.
Consider `CCC(=O)OC[C@H]1OC(n2c(Cl)c(C=O)c3cc(Cl)c(Cl)cc32)C(O)[C@@H]1O` (single isomer, unassigned), for which the pIC50 is 5.00 in the assay with Human alphaherpesvirus 1, 6.66 in the assay with Human betaherpesvirus 5, 4.49 in the assay with HFF and 4.30 in assay [1].
On to `Nc1nc2c(ncn2COC(CO)CO)c(=O)[nH]1` [GANCICLOVIR], for which the pIC50 (in the assay on HFF; in assay [1]) was less than 4.00 in each case.
